Laboratory results from ChEMBL document CHEMBL4138085, “Design, synthesis and antimicrobial evaluation of novel benzimidazole-incorporated sulfonamide analogues” (Eur J Med Chem, 2017).
In brackets after ≈: the same amount, converted by molar mass. Activity calls are given as the source filed them. No cut-off for these calls is given here.

Key:
Calf thymus DNA [1] = test: Binding affinity to calf thymus DNA by UV-vis absorption spectra analysis; type: nucleic-acid assay; settings: Bos taurus
Outline: (§1)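 Calf thymus DNA was held at a fixed concentration and titrated with increasing amounts of compound. UV-vis absorption spectra were recorded, following the DNA absorption maximum at 260 nm.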

Micrococcus luteus = test: Antibacterial activity against Micrococcus luteus ATCC 4698 after 24 hrs by NCCLS two fold broth microdilution method; type: functional; settings: NCTC 2665, 24 h
Outline: (§2)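 Two-fold serial broth microdilution in 96-well plates following NCCLS. Compounds were dissolved in DMSO as stocks, then diluted in Mueller–Hinton broth to final concentrations of 0.5–512 µg/mL. Plates were inoculated and incubated at 37 °C for 24 h, with growth read visually and spectrophotometrically. MIC was taken as the lowest concentration giving complete growth inhibition. Run in triplicate, with a DMSO-plus-inoculum solvent control.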

Escherichia coli = test: Antibacterial activity against Escherichia coli ATCC 8099 after 24 hrs by NCCLS two fold broth microdilution method; type: functional; settings: ATCC 8099, 24 h
Outline: as §2, with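 “NCCLS.” for “NCCLS. Compounds were dissolved in DMSO as stocks, then diluted in Mueller–Hinton broth to final concentrations of 0.5–512 µg/mL.”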

Aspergillus flavus [2] = test: Potency index, ratio of Fluconazole MIC to compound MIC for Aspergillus flavus; type: functional
Pichia norvegensis = test: Antifungal activity against Candida mycoderma after 24 hrs by NCCLS two fold broth microdilution method; type: functional
Albumin [3] = target: T1, Albumin (Homo sapiens, UniProt P02768); test: Binding affinity to human serum albumin by fluorescence spectroscopic analysis; type: ADME; settings: isolated protein
T1 sequence (P02768 whole entry): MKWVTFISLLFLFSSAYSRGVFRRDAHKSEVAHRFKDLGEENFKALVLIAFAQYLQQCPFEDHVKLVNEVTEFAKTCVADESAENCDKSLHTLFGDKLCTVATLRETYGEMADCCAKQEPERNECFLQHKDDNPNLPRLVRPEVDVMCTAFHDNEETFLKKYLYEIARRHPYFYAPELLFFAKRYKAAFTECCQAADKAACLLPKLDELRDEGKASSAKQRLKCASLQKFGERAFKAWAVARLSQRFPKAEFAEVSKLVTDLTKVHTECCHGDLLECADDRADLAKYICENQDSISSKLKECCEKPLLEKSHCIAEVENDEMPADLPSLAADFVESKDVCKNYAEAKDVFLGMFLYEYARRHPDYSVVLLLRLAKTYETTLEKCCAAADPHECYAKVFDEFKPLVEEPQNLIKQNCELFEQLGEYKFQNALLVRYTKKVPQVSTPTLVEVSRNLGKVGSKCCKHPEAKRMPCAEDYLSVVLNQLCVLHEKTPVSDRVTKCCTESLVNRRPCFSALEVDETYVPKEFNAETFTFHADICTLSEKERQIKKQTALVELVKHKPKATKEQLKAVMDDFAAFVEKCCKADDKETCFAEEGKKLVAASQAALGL

Albumin [4] = target: T1, Albumin; test: Binding affinity to human serum albumin assessed as Stern-Volmer quenching constant at 313 K by fluorescence spectroscopic analysis; type: ADME; settings: isolated protein
Outline: (§3)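 Intrinsic fluorescence of HSA (single Trp-214, emission peak 348 nm) was recorded with increasing compound concentration at several temperatures. Quenching data were fitted to the Stern-Volmer equation F0/F = 1 + KSV[Q] = 1 + Kqτ0[Q] to give KSV, and Kq was derived via τ0.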

Albumin [5] = target: T1, Albumin; test: Binding affinity to human serum albumin at 313 K by modified Stern-Volmer method; type: ADME; settings: isolated protein
Albumin [6] = target: T1, Albumin; test: Binding affinity to human serum albumin assessed as Gibbs free energy change at 313 K by van't Hoff plot analysis; type: ADME; settings: isolated protein
Candida albicans = test: Antifungal activity against Candida albicans ATCC 76615 after 24 hrs by NCCLS two fold broth microdilution method; type: functional; settings: ATCC 76615, 24 h
Outline: (§4)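 Two-fold serial microdilution following NCCLS. A spore suspension in sterile distilled water was prepared from one-day-old cultures grown on Sabouraud agar and adjusted to a final 1–5 × 10^3 spores/mL. DMSO stocks were diluted in RPMI 1640 to eleven concentrations (0.5–512 µg/mL), inoculated and held at 35 °C for 24 h. Growth was read visually and spectrophotometrically, MIC was the lowest concentration with complete inhibition, and runs were in triplicate.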

Albumin [7] = target: T1, Albumin; test: Binding affinity to human serum albumin assessed as Stern-Volmer quenching constant at 273 K by fluorescence spectroscopic analysis; type: ADME; settings: isolated protein; outline: as §3
Albumin [8] = target: T1, Albumin; test: Binding affinity to human serum albumin assessed as quenching constant at 293 K by fluorescence spectroscopic analysis; type: ADME; settings: isolated protein; outline: as §3
Albumin [9] = target: T1, Albumin; test: Binding affinity to human serum albumin assessed as Gibbs free energy change at 273 K by van't Hoff plot analysis; type: ADME; settings: isolated protein
Bacillus subtilis [10] = test: Antibacterial activity against Bacillus subtilis ATCC 21216 after 24 hrs by NCCLS two fold broth microdilution method; type: functional; settings: ATCC 21216, 24 h; outline: as §2
Pseudomonas aeruginosa [11] = test: Antibacterial activity against Pseudomonas aeruginosa ATCC 27853 after 24 hrs by NCCLS two fold broth microdilution method; type: functional; settings: ATCC 27853, 24 h
Outline: as §2, with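 “NCCLS.” for “NCCLS. Compounds were dissolved in DMSO as stocks, then diluted in Mueller–Hinton broth to final concentrations of 0.5–512 µg/mL.”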

Albumin [12] = target: T1, Albumin; test: Binding affinity to human serum albumin up to 1.6 10^-5 mol/L by UV-vis absorption spectra analysis; type: ADME; settings: isolated protein
Albumin [13] = target: T1, Albumin; test: Binding affinity to human serum albumin assessed as Stern-Volmer quenching constant at 293 K by fluorescence spectroscopic analysis; type: ADME; settings: isolated protein; outline: as §3
Albumin [14] = target: T1, Albumin; test: Binding affinity to human serum albumin assessed as Gibbs free energy change at 293 K by van't Hoff plot analysis; type: ADME; settings: isolated protein
Albumin [15] = target: T1, Albumin; test: Binding affinity to human serum albumin at 273 K by modified Stern-Volmer method; type: ADME; settings: isolated protein
Staphylococcus aureus [16] = test: Antibacterial activity against methicillin-resistant Staphylococcus aureus N315 after 24 hrs by NCCLS two fold broth microdilution method; type: functional; settings: N315, 24 h
Outline: (§5)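 Two-fold serial broth microdilution per NCCLS. Chloromycin and norfloxacin as reference drugs; DMSO with inoculum, no drug, as solvent control. Incubation 37 °C for 24 h. Growth read visually and spectrophotometrically. MIC is the lowest concentration completely inhibiting growth; triplicate.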

Calf thymus DNA [17] = test: Binding affinity to calf thymus DNA assessed as increase in maximum absorption by UV-vis absorption spectra analysis; type: nucleic-acid assay; settings: Bos taurus; outline: as §1
Calf thymus DNA [18] = test: Binding affinity to calf thymus DNA assessed as hypochromic effect up to 1.6 10^-5 mol/L by UV-vis absorption spectra analysis; type: nucleic-acid assay; settings: Bos taurus; outline: as §1
Cyberlindnera jadinii = test: Antifungal activity against Candida utilis after 24 hrs by NCCLS two fold broth microdilution method; type: functional; settings: Williopsis jadinii; outline: as §4
Saccharomyces cerevisiae = test: Antifungal activity against Saccharomyces cerevisiae after 24 hrs by NCCLS two fold broth microdilution method; type: functional; outline: as §4
Albumin [19] = target: T1, Albumin; test: Binding affinity to human serum albumin at 293 K by modified Stern-Volmer method; type: ADME; settings: isolated protein
Albumin [20] = target: T1, Albumin; test: Binding affinity to human serum albumin at 293 K by scatchard plot analysis; type: ADME; settings: isolated protein
Calf thymus DNA [21] = test: Binding affinity to calf thymus DNA assessed as hyperchromic effect up to 1.6 10^-5 mol/L by UV-vis absorption spectra analysis; type: nucleic-acid assay; settings: Bos taurus; outline: as §1
Calf thymus DNA [22] = test: Inhibition of neutral red binding to calf thymus DNA up to 0.48 10^-5 mol/L by UV-vis absorption spectra analysis; type: nucleic-acid assay; settings: Bos taurus
Salmonella typhi [23] = test: Potency index, ratio of Chloromycin MIC to compound MIC for Bacillus typhi; type: functional, Salmonella enterica subsp. enterica serovar Typhi
Albumin [24] = target: T1, Albumin; test: Binding affinity to human serum albumin assessed as change in entropy at 273 K by van't Hoff plot analysis; type: ADME; settings: isolated protein
Albumin [25] = target: T1, Albumin; test: Binding affinity to human serum albumin assessed as quenching constant at 273 K by fluorescence spectroscopic analysis; type: ADME; settings: isolated protein; outline: as §3
Salmonella typhi [26] = test: Antibacterial activity against Bacillus typhi after 24 hrs by NCCLS two fold broth microdilution method; type: functional, Salmonella enterica subsp. enterica serovar Typhi; settings: Salmonella enterica
Outline: as §5, with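 “NCCLS. DMSO stocks diluted in Mueller–Hinton broth to 512, 256, 128, 64, 32, 16, 8, 4, 2, 1, 0.5 µg/mL.” for “NCCLS.”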

Albumin [27] = target: T1, Albumin; test: Binding affinity to human serum albumin assessed as quenching constant at 313 K by fluorescence spectroscopic analysis; type: ADME; settings: isolated protein; outline: as §3
Staphylococcus aureus [28] = test: Antibacterial activity against Staphylococcus aureus ATCC 25923 after 24 hrs by NCCLS two fold broth microdilution method; type: functional; settings: ATCC 25923, 24 h; outline: as §2
Aspergillus flavus [29] = test: Antifungal activity against Aspergillus flavus after 24 hrs by NCCLS two fold broth microdilution method; type: functional; outline: as §4
Bacillus = test: Antibacterial activity against Bacillus proteus ATCC 13315 after 24 hrs by NCCLS two fold broth microdilution method; type: functional; settings: ATCC 13315, 24 h; outline: as §2
Albumin [30] = target: T1, Albumin; test: Binding affinity to human serum albumin at 313 K by scatchard plot analysis; type: ADME; settings: isolated protein
Albumin [31] = target: T1, Albumin; test: Binding affinity to human serum albumin at 273 K by scatchard plot analysis; type: ADME; settings: isolated protein
Albumin [32] = target: T1, Albumin; test: Binding affinity to human serum albumin assessed as change in enthalpy at 273 K by van't Hoff plot analysis; type: ADME; settings: isolated protein
Staphylococcus aureus [33] = test: Potency index, ratio of Chloromycin MIC to compound MIC for Staphylococcus aureus ATCC 25923; type: functional
Bacillus subtilis [34] = test: Potency index, ratio of Chloromycin MIC to compound MIC for Bacillus subtilis ATCC 21216; type: functional
Pseudomonas aeruginosa [35] = test: Potency index, ratio of Chloromycin MIC to compound MIC for Pseudomonas aeruginosa ATCC 27853; type: functional
Staphylococcus aureus [36] = test: Potency index, ratio of norfloxacin MIC to compound MIC for Staphylococcus aureus ATCC 25923; type: functional

## CC(=O)Nc1ccc(S(=O)(=O)Cc2nc3ccccc3n2Cc2ccc(Cl)cc2Cl)cc1
Calf thymus DNA [1]
  K: 1.52 ×10⁴ L/mol
Micrococcus luteus
  MIC: 128 µg/mL (≈ 262 µM)
Escherichia coli
  MIC: 8 µg/mL (≈ 16.4 µM)
Aspergillus flavus [2]
  Ratio: 16
Pichia norvegensis
  MIC: 512 µg/mL (≈ 1050 µM)
Albumin [3]
  Activity: Dose-dependent effect
Albumin [4]
  KSV: 3.02 ×10⁴ L/mol
Albumin [5]
  Ka: 10600 M⁻¹
Albumin [6]
  deltaG: -5.7639 kcal/mol
Candida albicans
  MIC: 512 µg/mL (≈ 1050 µM)
Albumin [7]
  KSV: 5.25 ×10⁴ L/mol
Albumin [8]
  Kq: 6.38 ×10¹² L/mol/s
Albumin [9]
  deltaG: -5.0523 kcal/mol
Bacillus subtilis [10]
  MIC: 16 µg/mL (≈ 32.8 µM)
Pseudomonas aeruginosa [11]
  MIC: 16 µg/mL (≈ 32.8 µM)
Albumin [12]
  Activity: Active
Albumin [13]
  KSV: 4.08 ×10⁴ L/mol
Albumin [14]
  deltaG: -5.2682 kcal/mol
Albumin [15]
  Ka: 11100 M⁻¹
Staphylococcus aureus [16]
  MIC: 128 µg/mL (≈ 262 µM)
Calf thymus DNA [17]
  Activity: Dose-dependent effect
Calf thymus DNA [18]
  Activity: inactive
Cyberlindnera jadinii
  MIC: 128 µg/mL (≈ 262 µM)
Saccharomyces cerevisiae
  MIC: 128 µg/mL (≈ 262 µM)
Albumin [19]
  Ka: 10800 M⁻¹
Albumin [20]
  Kb: 59300 M⁻¹
Calf thymus DNA [21]
  Activity: Active
Calf thymus DNA [22]
  inhibition: Active
Salmonella typhi [23]
  Ratio: 8
Albumin [24]
  deltaS: 74.429 J/mol/K
Albumin [25]
  Kq: 8.2 ×10¹² L/mol/s
Salmonella typhi [26]
  MIC: 4 µg/mL (≈ 8.19 µM)
Albumin [27]
  Kq: 4.72 ×10¹² L/mol/s
Staphylococcus aureus [28]
  MIC: 64 µg/mL (≈ 131 µM)
Aspergillus flavus [29]
  MIC: 32 µg/mL (≈ 65.5 µM)
Bacillus
  MIC: 32 µg/mL (≈ 65.5 µM)
Albumin [30]
  Kb: 42100 M⁻¹
Albumin [31]
  Kb: 65600 M⁻¹
Albumin [32]
  deltaH: -0.196 kcal/mol

## CC(=O)Nc1ccc(S(=O)(=O)Cc2nc3ccccc3n2Cc2ccc(F)cc2)cc1
Staphylococcus aureus [33]
  Ratio: 2
Calf thymus DNA [1]
  K: 1.26 ×10⁴ L/mol
Micrococcus luteus
  MIC: 64 µg/mL (≈ 146 µM)
Escherichia coli
  MIC: 32 µg/mL (≈ 73.1 µM)
Pichia norvegensis
  MIC: 64 µg/mL (≈ 146 µM)
Albumin [3]
  Activity: Dose-dependent effect
Albumin [4]
  KSV: 1.83 ×10⁴ L/mol
Albumin [5]
  Ka: 35800 M⁻¹
Albumin [6]
  deltaG: -6.3991 kcal/mol
Candida albicans
  MIC: 64 µg/mL (≈ 146 µM)
Albumin [7]
  KSV: 3.26 ×10⁴ L/mol
Albumin [8]
  Kq: 3.44 ×10¹² L/mol/s
Bacillus subtilis [34]
  Ratio: 2
Albumin [9]
  deltaG: -5.81 kcal/mol
Bacillus subtilis [10]
  MIC: 16 µg/mL (≈ 36.6 µM)
Pseudomonas aeruginosa [11]
  MIC: 256 µg/mL (≈ 585 µM)
Albumin [12]
  Activity: Active
Albumin [13]
  KSV: 2.2 ×10⁴ L/mol
Albumin [14]
  deltaG: -6.1047 kcal/mol
Albumin [15]
  Ka: 54300 M⁻¹
Staphylococcus aureus [16]
  MIC: 16 µg/mL (≈ 36.6 µM)
Calf thymus DNA [17]
  Activity: Dose-dependent effect
Calf thymus DNA [18]
  Activity: inactive
Pseudomonas aeruginosa [35]
  Ratio: 4
Cyberlindnera jadinii
  MIC: 16 µg/mL (≈ 36.6 µM)
Saccharomyces cerevisiae
  MIC: 64 µg/mL (≈ 146 µM)
Albumin [19]
  Ka: 36900 M⁻¹
Albumin [20]
  Kb: 58400 M⁻¹
Calf thymus DNA [21]
  Activity: Active
Calf thymus DNA [22]
  inhibition: Active
Albumin [24]
  deltaS: 82.61 J/mol/K
Albumin [25]
  Kq: 5.09 ×10¹² L/mol/s
Salmonella typhi [26]
  MIC: 16 µg/mL (≈ 36.6 µM)
Staphylococcus aureus [36]
  Ratio: 2
Albumin [27]
  Kq: 2.86 ×10¹² L/mol/s
Staphylococcus aureus [28]
  MIC: 4 µg/mL (≈ 9.14 µM)
Aspergillus flavus [29]
  MIC: 64 µg/mL (≈ 146 µM)
Bacillus
  MIC: 32 µg/mL (≈ 73.1 µM)
Albumin [30]
  Kb: 41600 M⁻¹
Albumin [31]
  Kb: 78600 M⁻¹
Albumin [32]
  deltaH: -0.4199 kcal/mol
